Source: ChEMBL document CHEMBL5705905, “Pharmacological targeting of kinases MST1 and MST2 augments tissue repair and regeneration” (Sci Transl Med, 2016)
The source made the active and inactive calls. The rule behind the calls is not given here.

How the values were obtained:
[1] = biological target: T1, Serine/threonine-protein kinase 3 (Homo sapiens, UniProt Q13188); experiment: Inhibition of recombinant His-tagged full-length MST2 (unknown origin) expressing in Escherichia coli assessed as GST-tagged MOB1a phosphorylation level incubated for 30 mins by immunoblot analysis
T1 sequence (Q13188 whole entry): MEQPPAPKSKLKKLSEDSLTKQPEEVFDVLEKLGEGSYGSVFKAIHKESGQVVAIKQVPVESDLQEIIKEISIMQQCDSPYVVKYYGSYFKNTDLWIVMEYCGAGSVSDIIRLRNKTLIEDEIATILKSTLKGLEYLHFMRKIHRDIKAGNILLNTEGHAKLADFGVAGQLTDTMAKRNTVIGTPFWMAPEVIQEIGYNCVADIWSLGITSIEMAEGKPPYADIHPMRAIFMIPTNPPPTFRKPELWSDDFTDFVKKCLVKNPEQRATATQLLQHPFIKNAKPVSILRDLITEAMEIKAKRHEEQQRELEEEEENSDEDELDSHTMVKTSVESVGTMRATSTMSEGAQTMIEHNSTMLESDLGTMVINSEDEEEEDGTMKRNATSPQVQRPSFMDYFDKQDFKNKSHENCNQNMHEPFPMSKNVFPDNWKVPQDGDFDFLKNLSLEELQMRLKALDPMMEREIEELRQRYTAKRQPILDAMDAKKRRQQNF

Mus musculus [2] = experiment: Protection against APAP induced liver injury in mouse assessed as decrease in ALT level at 250 mg/kg, ip administered at 1.5 hrs; type: functional, organism-based; conditions: Serum
Mus musculus [3] = experiment: Protection against APAP induced liver injury in mouse assessed as decrease in ALT level at 250 mg/kg, ip administered at 2.5 hrs; type: functional, organism-based; conditions: Serum
Mus musculus [4] = experiment: Protection against APAP induced liver injury in mouse assessed as liver centrilobular necrosis at 250 mg/kg, ip administered at 2.5 hrs; type: functional, organism-based
Mus musculus [5] = experiment: Protection against APAP induced liver injury in mouse assessed as liver centrilobular necrosis at 250 mg/kg, ip administered at 3.5 hrs; type: functional, organism-based
Mus musculus [6] = experiment: Protection against APAP induced liver injury in mouse assessed as liver centrilobular necrosis at 250 mg/kg, ip administered at 1.5 hrs; type: functional
Method in brief: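 Wild-type mice were given APAP orally. NAC at 250 mg/kg was then injected intraperitoneally at 1.5, 2.5 or 3.5 h after APAP. Liver centrilobular necrosis was then assessed.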

Compound: CN1CCC(NS(=O)(=O)c2ccc(Nc3ncc4c(n3)N(C)c3ccsc3C(=O)N4C)cc2)CC1
- IC50 [1]: 3840 nM

Compound: CC(=O)N[C@@H](CS)C(=O)O [ACETYLCYSTEINE]
- Activity (Mus musculus [2]): Active
- Activity (Mus musculus [3]): Active
- Activity (Mus musculus [4]): inactive
- Activity (Mus musculus [5]): inactive
- Activity (Mus musculus [6]): Active
- Activity (Mus musculus [6]; record 2): 80%

Compound: CN1C(=O)c2sccc2N(C)c2nc(Nc3ccc(S(=O)(=O)NC4CC4)cc3)ncc21
- IC50 [1]: 207 nM

Compound: CN1C(=O)c2sccc2N(C)c2nc(Nc3ccc(S(C)(=O)=O)cc3)ncc21
- IC50 [1]: 596 nM

Compound: CSc1ccc(Nc2ncc3c(n2)N(C)c2ccsc2C(=O)N3C)cc1
- IC50 [1]: 1160 nM
